Laboratory results as given in ChEMBL document CHEMBL4715736, “Identification of anticancer agents based on the thieno[2,3-b]pyridine and 1H-pyrazole molecular scaffolds” (2016).

Columns and labels:
Format in all cases: functional
CAKI-1 = assay: Growth inhibition of human CAKI-1 cells assessed as cell growth at 0.01 uM incubated for 48 hrs by sulforhodamine B assay relative to control; conditions: read-out: Activity
In short: (§1)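 NCI Developmental Therapeutics Program NCI60 panel. Compounds that were active in the 10 µM one-dose screen went on to dose–response testing. Growth at each concentration is expressed relative to untreated control (100%). GI50 (concentration giving 50% of maximal inhibition of proliferation) and TGI (concentration giving total growth inhibition) were derived from the curves.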

HCT-116 = assay: Growth inhibition of human HCT-116 cells assessed as cell growth at 100 uM incubated for 48 hrs by sulforhodamine B assay relative to control; conditions: read-out: Activity
MCF7 = assay: Growth inhibition of human MCF7 cells assessed as cell growth at 0.1 uM incubated for 48 hrs by sulforhodamine B assay relative to control; conditions: read-out: Activity
Hs-578T = assay: Growth inhibition of human Hs-578T cells assessed as cell growth at 1 uM incubated for 48 hrs by sulforhodamine B assay relative to control; conditions: read-out: Activity
NCI-H226 = assay: Growth inhibition of human NCI-H226 cells assessed as cell growth at 0.1 uM incubated for 48 hrs by sulforhodamine B assay relative to control; conditions: read-out: Activity
MDA-MB-435 [1] = assay: Growth inhibition of human MDA-MB-435 cells assessed as cell growth at 1 uM incubated for 48 hrs by sulforhodamine B assay relative to control; conditions: read-out: Activity
RXF 393 = assay: Growth inhibition of human RXF 393 cells assessed as cell growth at 0.01 uM incubated for 48 hrs by sulforhodamine B assay relative to control; conditions: read-out: Activity
IGROV-1 [2] = assay: Growth inhibition of human IGROV-1 cells assessed as cell growth at 0.1 uM incubated for 48 hrs by sulforhodamine B assay relative to control; conditions: read-out: Activity
MDA-MB-231 = assay: Growth inhibition of human MDA-MB-231 cells incubated for 48 hrs by sulforhodamine B assay; conditions: for CC50: read-out: LC50 (the source's name)
In short: (§2)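 NCI60 panel at the NCI Developmental Therapeutics Program. Only compounds active in the 10 µM screen went to dose-response testing. GI50, the concentration giving 50% of maximal inhibition of proliferation, and TGI, the concentration giving total growth inhibition, were derived from the dose-response curves.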

SK-MEL-5 = assay: Growth inhibition of human SK-MEL-5 cells assessed as cell growth at 100 uM incubated for 48 hrs by sulforhodamine B assay relative to control; conditions: read-out: Activity
SW-620 = assay: Growth inhibition of human SW-620 cells assessed as cell growth at 0.01 uM incubated for 48 hrs by sulforhodamine B assay relative to control; conditions: read-out: Activity
IGROV-1 [3] = assay: Growth inhibition of human IGROV-1 cells assessed as cell growth at 1 uM incubated for 48 hrs by sulforhodamine B assay relative to control; conditions: read-out: Activity
RPMI-8226 [4] = assay: Growth inhibition of human RPMI-8226 cells assessed as cell growth at 1 uM incubated for 48 hrs by sulforhodamine B assay relative to control; conditions: read-out: Activity
HOP-62 = assay: Growth inhibition of human HOP-62 cells assessed as cell growth at 1 uM incubated for 48 hrs by sulforhodamine B assay relative to control; conditions: read-out: Activity
HCT-15 = assay: Growth inhibition of human HCT-15 cells assessed as cell growth at 0.01 uM incubated for 48 hrs by sulforhodamine B assay relative to control; conditions: read-out: Activity
SR [5] = assay: Growth inhibition of human SR cells assessed as cell growth at 100 uM incubated for 48 hrs by sulforhodamine B assay relative to control; conditions: read-out: Activity
OVCAR-4 = assay: Growth inhibition of human OVCAR-4 cells assessed as cell growth at 0.1 uM incubated for 48 hrs by sulforhodamine B assay relative to control; conditions: read-out: Activity
SNB-75 = assay: Growth inhibition of human SNB-75 cells assessed as cell growth at 1 uM incubated for 48 hrs by sulforhodamine B assay relative to control; conditions: read-out: Activity
OVCAR-8 [6] = assay: Growth inhibition of human OVCAR-8 cells assessed as cell growth at 0.01 uM incubated for 48 hrs by sulforhodamine B assay relative to control; conditions: read-out: Activity
MOLT-4 [7] = assay: Growth inhibition of human MOLT-4 cells assessed as cell growth at 1 uM incubated for 48 hrs by sulforhodamine B assay relative to control; conditions: read-out: Activity
UACC-62 = assay: Growth inhibition of human UACC-62 cells assessed as cell growth at 0.01 uM incubated for 48 hrs by sulforhodamine B assay relative to control; conditions: read-out: Activity
ACHN = assay: Growth inhibition of human ACHN cells assessed as cell growth at 0.01 uM incubated for 48 hrs by sulforhodamine B assay relative to control; conditions: read-out: Activity
MOLT-4 [8] = assay: Growth inhibition of human MOLT-4 cells assessed as cell growth at 0.1 uM incubated for 48 hrs by sulforhodamine B assay relative to control; conditions: read-out: Activity
M14 [9] = assay: Growth inhibition of human M14 cells incubated for 48 hrs by sulforhodamine B assay; in short: as §2
SN12C = assay: Growth inhibition of human SN12C cells assessed as cell growth at 0.01 uM incubated for 48 hrs by sulforhodamine B assay relative to control; conditions: read-out: Activity
U-251 = assay: Growth inhibition of human U-251 cells incubated for 48 hrs by sulforhodamine B assay
In short: (§3)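 NCI DTP 60-line human tumour panel. Dose-response curves were run only for ligands active in the initial 10 µM screen. GI50 (concentration giving 50% of maximal inhibition of proliferation) and TGI (concentration giving total growth inhibition) were derived from these curves.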

SR [10] = assay: Growth inhibition of human SR cells assessed as cell growth at 0.1 uM incubated for 48 hrs by sulforhodamine B assay relative to control; conditions: read-out: Activity
OVCAR-8 [11] = assay: Growth inhibition of human OVCAR-8 cells assessed as cell growth at 100 uM incubated for 48 hrs by sulforhodamine B assay relative to control; conditions: read-out: Activity
K562 = assay: Growth inhibition of human K562 cells assessed as cell growth at 0.1 uM incubated for 48 hrs by sulforhodamine B assay relative to control; conditions: read-out: Activity
M14 [12] = assay: Growth inhibition of human M14 cells assessed as cell growth at 1 uM incubated for 48 hrs by sulforhodamine B assay relative to control; conditions: read-out: Activity
MDA-MB-435 [13] = assay: Growth inhibition of human MDA-MB-435 cells assessed as cell growth at 100 uM incubated for 48 hrs by sulforhodamine B assay relative to control; conditions: read-out: Activity
RPMI-8226 [14] = assay: Growth inhibition of human RPMI-8226 cells assessed as cell growth at 0.01 uM incubated for 48 hrs by sulforhodamine B assay relative to control; conditions: read-out: Activity
786-0 = assay: Growth inhibition of human 786-0 cells assessed as cell growth at 0.1 uM incubated for 48 hrs by sulforhodamine B assay relative to control; conditions: read-out: Activity; in short: as §1
SK-MEL-2 = assay: Growth inhibition of human SK-MEL-2 cells incubated for 48 hrs by sulforhodamine B assay; in short: as §3
NCI-H522 = assay: Growth inhibition of human NCI-H522 cells assessed as cell growth at 0.1 uM incubated for 48 hrs by sulforhodamine B assay relative to control; conditions: read-out: Activity

CCc1cccc(C)c1NC(=O)c1sc2nc3c(cc2c1N)C(=O)CCC3
growth at 0.01 µM (CAKI-1): 89% | growth at 100 µM (HCT-116): 4% | growth at 0.1 µM (MCF7): 90% | growth at 1 µM (Hs-578T): 20% | growth at 0.1 µM (NCI-H226): 94% | growth at 1 µM (MDA-MB-435 [1]): -50% | growth at 0.01 µM (RXF 393): 84% | growth at 0.1 µM (IGROV-1 [2]): 104% | GI50 (MDA-MB-231): 1.04 µM | TGI (MDA-MB-231): > 100 µM | CC50 (MDA-MB-231): > 100 µM | growth at 100 µM (SK-MEL-5): -78% | growth at 0.01 µM (SW-620): 97% | growth at 1 µM (IGROV-1 [3]): 59% | growth at 1 µM (RPMI-8226 [4]): 44% | growth at 1 µM (HOP-62): 52% | growth at 0.01 µM (HCT-15): 93% | growth at 100 µM (SR [5]): -18% | growth at 0.1 µM (OVCAR-4): 91% | growth at 1 µM (SNB-75): -2% | growth at 0.01 µM (OVCAR-8 [6]): 99% | growth at 1 µM (MOLT-4 [7]): 67% | growth at 0.01 µM (UACC-62): 96% | growth at 0.01 µM (ACHN): 94% | growth at 0.1 µM (MOLT-4 [8]): 102% | GI50 (M14 [9]): 0.367 µM | LC50 (concentration killing 50% of cells) (M14 [9]): > 100 µM | TGI (M14 [9]): 19.5 µM | growth at 0.01 µM (SN12C): 97% | GI50 (U-251): 0.57 µM | LC50 (concentration killing 50% of cells) (U-251): > 100 µM | TGI (U-251): > 100 µM | growth at 0.1 µM (SR [10]): 101% | growth at 100 µM (OVCAR-8 [11]): -2% | growth at 0.1 µM (K562): 89% | growth at 1 µM (M14 [12]): 17% | growth at 100 µM (MDA-MB-435 [13]): -13% | growth at 0.01 µM (RPMI-8226 [14]): 101% | growth at 0.1 µM (786-0): 89%

Cc1cccc(NC(=O)c2sc3nc4c(cc3c2N)C(=O)CCC4)c1
growth at 0.01 µM (CAKI-1): 89% | growth at 100 µM (HCT-116): 10% | growth at 0.1 µM (MCF7): 56% | GI50 (SK-MEL-2): 0.254 µM | LC50 (SK-MEL-2): > 100 µM | TGI (SK-MEL-2): > 100 µM | growth at 1 µM (Hs-578T): 11% | growth at 0.1 µM (NCI-H226): 94% | growth at 1 µM (MDA-MB-435 [1]): -61% | growth at 0.01 µM (RXF 393): 97% | growth at 0.1 µM (IGROV-1 [2]): 86% | GI50 (MDA-MB-231): 0.559 µM | TGI (MDA-MB-231): ≥ 100 µM | CC50 (MDA-MB-231): > 100 µM | growth at 100 µM (SK-MEL-5): -30% | growth at 0.01 µM (SW-620): 94% | growth at 0.1 µM (NCI-H522): 51% | growth at 1 µM (IGROV-1 [3]): 42% | growth at 1 µM (RPMI-8226 [4]): 36% | growth at 1 µM (HOP-62): 30% | growth at 0.01 µM (HCT-15): 88% | growth at 0.1 µM (OVCAR-4): 82% | growth at 1 µM (SNB-75): 6% | growth at 0.01 µM (OVCAR-8 [6]): 100% | growth at 1 µM (MOLT-4 [7]): 54% | growth at 0.01 µM (UACC-62): 94% | growth at 0.01 µM (ACHN): 90% | growth at 0.1 µM (MOLT-4 [8]): 95% | GI50 (M14 [9]): 0.165 µM | LC50 (concentration killing 50% of cells) (M14 [9]): > 100 µM | TGI (M14 [9]): ≥ 100 µM | growth at 0.01 µM (SN12C): 95% | GI50 (U-251): 0.261 µM | LC50 (concentration killing 50% of cells) (U-251): ≥ 100 µM | TGI (U-251): ≥ 100 µM | growth at 100 µM (OVCAR-8 [11]): -30% | growth at 0.1 µM (K562): 44% | growth at 1 µM (M14 [12]): 11% | growth at 100 µM (MDA-MB-435 [13]): -64% | growth at 0.01 µM (RPMI-8226 [14]): 99% | growth at 0.1 µM (786-0): 80%

CCc1ccccc1NC(=O)c1sc2nc3c(cc2c1N)C(=O)CCC3
growth at 0.01 µM (CAKI-1): 89% | growth at 100 µM (HCT-116): 6% | growth at 0.1 µM (MCF7): 83% | LC50 (SK-MEL-2): > 100 µM | TGI (SK-MEL-2): > 100 µM | growth at 1 µM (Hs-578T): 18% | growth at 0.1 µM (NCI-H226): 86% | growth at 1 µM (MDA-MB-435 [1]): -53% | growth at 0.01 µM (RXF 393): 94% | growth at 0.1 µM (IGROV-1 [2]): 102% | GI50 (MDA-MB-231): 1.25 µM | TGI (MDA-MB-231): > 100 µM | CC50 (MDA-MB-231): > 100 µM | growth at 100 µM (SK-MEL-5): 2% | growth at 0.01 µM (SW-620): 96% | growth at 0.1 µM (NCI-H522): 88% | growth at 1 µM (IGROV-1 [3]): 62% | growth at 1 µM (RPMI-8226 [4]): 41% | growth at 1 µM (HOP-62): 33% | growth at 0.01 µM (HCT-15): 93% | growth at 100 µM (SR [5]): 2% | growth at 0.1 µM (OVCAR-4): 88% | growth at 1 µM (SNB-75): -8% | growth at 0.01 µM (OVCAR-8 [6]): 98% | growth at 1 µM (MOLT-4 [7]): 66% | growth at 0.01 µM (ACHN): 93% | growth at 0.1 µM (MOLT-4 [8]): 103% | GI50 (M14 [9]): 0.291 µM | LC50 (concentration killing 50% of cells) (M14 [9]): > 100 µM | TGI (M14 [9]): > 100 µM | growth at 0.01 µM (SN12C): 94% | GI50 (U-251): 0.499 µM | LC50 (concentration killing 50% of cells) (U-251): > 100 µM | TGI (U-251): 29.1 µM | growth at 0.1 µM (SR [10]): 96% | growth at 100 µM (OVCAR-8 [11]): 10% | growth at 0.1 µM (K562): 63% | growth at 1 µM (M14 [12]): 17% | growth at 100 µM (MDA-MB-435 [13]): -48% | growth at 0.01 µM (RPMI-8226 [14]): 100% | growth at 0.1 µM (786-0): 89%
